From ChEMBL document CHEMBL1136453, “New classes of antibacterial oxazolidinones with C-5, methylene O-linked heterocyclic side chains” (2003)
≈ marks a conversion by molar mass, not a printed value.

Assays:
Staphylococcus aureus [1] = test: In vitro minimum inhibitory concentration against Staphylococcus aureus Oxford; assay type: functional
Enterococcus faecalis = test: In vitro minimum inhibitory concentration against Enterococcus faecalis; assay type: functional
Method in brief: (§1)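 Agar dilution per NCCLS protocol with doubling dilutions from 128 to 0.008 mg/L, incubated at 37 °C. Strains came from an in-house culture collection. MIC reported in mg/L.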

Streptococcus pyogenes = test: In vitro minimum inhibitory concentration against Streptococcus pyogenes penicillin sensitive; assay type: functional; method in brief: as §1
Staphylococcus aureus [2] = test: In vitro minimum inhibitory concentration against Staphylococcus aureus MRQR; assay type: functional
Staphylococcus aureus [3] = test: In vitro minimum inhibitory concentration against coagulase negative Staphylococcus aureus methicillin resistant (CNSMR); assay type: functional
[4] = In vivo antibacterial activity against Staphylococcus aureus after intravenous administration (5 mg/kg) in mice using (MTT) mouse thigh test
Staphylococcus aureus [5] = test: In vivo antibacterial activity against Staphylococcus aureus after intravenous administration (10 mg/kg) in mice using (MTT) mouse thigh test
[6] = Staphylococcus aureus, read-out: MIC

SMILES | MIC (Staphylococcus aureus [1]; [6]) [µg/mL] | MIC (Enterococcus faecalis) [µg/mL] | MIC (Streptococcus pyogenes) [µg/mL] | MIC (Staphylococcus aureus [2]) [µg/mL] | MIC (Staphylococcus aureus [3]) [µg/mL] | Activity [4] | Activity (Staphylococcus aureus [5]) | MIC (Staphylococcus aureus [1]) [µg/mL]
O=C1O[C@@H](COc2cccc[n+]2[O-])CN1c1ccc(C2=CCOCC2)c(F)c1 | > 128 | > 128 | > 128 | > 128 | – | – | – | –
N#CCCS(=O)(=O)C[C@H](O)C(=O)N1CC=C(c2c(F)cc(N3C[C@H](COc4ccon4)OC3=O)cc2F)CC1 | 0.25 (≈ 0.441 µM) | 1 (≈ 1.77 µM) | 0.5 (≈ 0.883 µM) | 0.5 (≈ 0.883 µM) | 0.5 (≈ 0.883 µM) | – | – | –
O=C(C(CO)Cn1cncn1)N1CC=C(c2c(F)cc(N3C[C@H](COc4ccon4)OC3=O)cc2F)CC1 (stereo not given in full) | 0.5 (≈ 0.943 µM) | 2 (≈ 3.77 µM) | 1 (≈ 1.89 µM) | 1 (≈ 1.89 µM) | 1 (≈ 1.89 µM) | 0.25 | 0.5 | –
O=C1O[C@@H](COc2ccon2)CN1c1ccc(C2=CCN(CCO)CC2)c(F)c1 | 4 (≈ 9.92 µM) | 8 (≈ 19.8 µM) | 2 (≈ 4.96 µM) | 8 (≈ 19.8 µM) | 4 (≈ 9.92 µM) | – | – | –
CN1CC=C(c2c(F)cc(N3C[C@H](COc4ccon4)OC3=O)cc2F)CC1 | 2 (≈ 5.11 µM) | 4 (≈ 10.2 µM) | 1 (≈ 2.56 µM) | 2 (≈ 5.11 µM) | 2 (≈ 5.11 µM) | – | – | –
O=C([C@@H](O)CO)N1CC=C(c2ccc(N3C[C@H](COc4cnsn4)OC3=O)cc2F)CC1 | 0.06 (≈ 0.129 µM) | 0.25 (≈ 0.538 µM) | 0.13 (≈ 0.28 µM) | 0.13 (≈ 0.28 µM) | 0.13 (≈ 0.28 µM) | 0.42 | 1.11 | –
CC(=O)N1CC=C(c2ccc(N3C[C@H](COc4ccon4)OC3=O)cc2F)CC1 | 0.5 (≈ 1.25 µM) | 1 (≈ 2.49 µM) | 1 (≈ 2.49 µM) | 0.5 (≈ 1.25 µM) | 0.5 (≈ 1.25 µM) | 0.17 | 0.81 | –
O=C1O[C@@H](COc2ccncc2)CN1c1ccc(C2=CCOCC2)c(F)c1 | 16 (≈ 43.2 µM) | 64 (≈ 173 µM) | 64 (≈ 173 µM) | 32 (≈ 86.4 µM) | 32 (≈ 86.4 µM) | – | – | –
Cc1cccc(OC[C@H]2CN(c3ccc(C4=CCOCC4)c(F)c3)C(=O)O2)n1 | > 128 | > 128 | > 128 | > 128 | – | – | – | –
O=C1O[C@@H](COc2ccncn2)CN1c1ccc(C2=CCOCC2)c(F)c1 | 1 (≈ 2.69 µM) | 4 (≈ 10.8 µM) | 4 (≈ 10.8 µM) | 2 (≈ 5.39 µM) | 2 (≈ 5.39 µM) | 0.23 | 0.34 | –
O=C1O[C@@H](COc2ccccc2)CN1c1ccc(C2=CCOCC2)c(F)c1 | > 128 | > 128 | > 128 | > 128 | – | – | – | –
O=C(C(CO)CO)N1CC=C(c2c(F)cc(N3C[C@H](COc4ccon4)OC3=O)cc2F)CC1 | 0.5 (≈ 1.04 µM) | 1 (≈ 2.09 µM) | 0.5 (≈ 1.04 µM) | 0.5 (≈ 1.04 µM) | 0.5 (≈ 1.04 µM) | 0.37 | 0.41 | –
Cc1cccnc1OC[C@H]1CN(c2ccc(C3=CCOCC3)c(F)c2)C(=O)O1 | 8 (≈ 20.8 µM) | 32 (≈ 83.2 µM) | 8 (≈ 20.8 µM) | 16 (≈ 41.6 µM) | 16 (≈ 41.6 µM) | – | – | –
N#Cc1ccc(OC[C@H]2CN(c3ccc(C4=CCOCC4)c(F)c3)C(=O)O2)nc1 | > 128 | > 128 | > 128 | > 128 | – | – | – | –
O=C1O[C@@H](COc2cccnn2)CN1c1ccc(C2=CCOCC2)c(F)c1 | 2 (≈ 5.39 µM) | 4 (≈ 10.8 µM) | 2 (≈ 5.39 µM) | 2 (≈ 5.39 µM) | 2 (≈ 5.39 µM) | – | – | –
Cc1ccnc(OC[C@H]2CN(c3ccc(C4=CCOCC4)c(F)c3)C(=O)O2)c1 | 2 (≈ 5.2 µM) | 4 (≈ 10.4 µM) | 4 (≈ 10.4 µM) | 2 (≈ 5.2 µM) | 2 (≈ 5.2 µM) | – | – | –

SMILES | MIC (Staphylococcus aureus [1]; [6]) [µg/mL] | MIC (Enterococcus faecalis) [µg/mL] | MIC (Streptococcus pyogenes) [µg/mL] | MIC (Staphylococcus aureus [2]) [µg/mL] | MIC (Staphylococcus aureus [3]) [µg/mL] | Activity [4] | Activity (Staphylococcus aureus [5]) | MIC (Staphylococcus aureus [1]) [µg/mL]
O=C1O[C@@H](COc2ncccn2)CN1c1ccc(C2=CCOCC2)c(F)c1 | 16 (≈ 43.1 µM) | 64 (≈ 172 µM) | 32 (≈ 86.2 µM) | 16 (≈ 43.1 µM) | 16 (≈ 43.1 µM) | – | – | –
Cc1cc(OC[C@H]2CN(c3ccc(C4=CCOCC4)c(F)c3)C(=O)O2)no1 | 1 (≈ 2.67 µM) | 4 (≈ 10.7 µM) | 4 (≈ 10.7 µM) | 2 (≈ 5.34 µM) | 2 (≈ 5.34 µM) | – | -0.45 | –
CS(=O)(=O)c1ccc(N2C[C@H](COc3nccs3)OC2=O)cc1F | 16 (≈ 43 µM) | 32 (≈ 85.9 µM) | 16 (≈ 43 µM) | 16 (≈ 43 µM) | 32 (≈ 85.9 µM) | – | – | –
O=C1O[C@@H](COc2cnccn2)CN1c1ccc(C2=CCOCC2)c(F)c1 | 1 (≈ 2.69 µM) | 2 (≈ 5.39 µM) | 1 (≈ 2.69 µM) | 1 (≈ 2.69 µM) | 1 (≈ 2.69 µM) | 0.22 | 0.35 | –
O=C1O[C@@H](COc2cccnc2)CN1c1ccc(C2=CCOCC2)c(F)c1 | 4 (≈ 10.8 µM) | 8 (≈ 21.6 µM) | 8 (≈ 21.6 µM) | 4 (≈ 10.8 µM) | 4 (≈ 10.8 µM) | – | – | –
O=C1O[C@@H](COc2cnsn2)CN1c1ccc(C2=CCOCC2)c(F)c1 | 0.25 (≈ 0.662 µM) | 0.5 (≈ 1.32 µM) | 0.25 (≈ 0.662 µM) | 0.25 (≈ 0.662 µM) | 0.25 (≈ 0.662 µM) | 0.11 | 0.45 | –
O=C([C@@H](O)CS(=O)(=O)CCO)N1CC=C(c2c(F)cc(N3C[C@H](COc4ccon4)OC3=O)cc2F)CC1 | 0.25 (≈ 0.448 µM) | 0.5 (≈ 0.897 µM) | 0.25 (≈ 0.448 µM) | 0.5 (≈ 0.897 µM) | 0.25 (≈ 0.448 µM) | 0.1 | 0.32 | –
O=C1O[C@@H](COc2ccon2)CN1c1cc(F)c(C2=CCN(Cc3nccs3)CC2)c(F)c1 | 0.5 (≈ 1.05 µM) | 2 (≈ 4.22 µM) | 1 (≈ 2.11 µM) | 1 (≈ 2.11 µM) | 1 (≈ 2.11 µM) | 0.07 | 0.28 | –
Cc1nnc(OC[C@H]2CN(c3ccc(C4=CCOCC4)c(F)c3)C(=O)O2)o1 | 4 (≈ 10.7 µM) | 8 (≈ 21.3 µM) | 8 (≈ 21.3 µM) | 4 (≈ 10.7 µM) | 8 (≈ 21.3 µM) | – | – | –
COC(=O)c1cc(OC[C@H]2CN(c3ccc(C4=CCOCC4)c(F)c3)C(=O)O2)no1 | 8 (≈ 19.1 µM) | 128 (≈ 306 µM) | 16 (≈ 38.2 µM) | 16 (≈ 38.2 µM) | 32 (≈ 76.5 µM) | – | – | –
O=C([C@H](O)CO)N1CC=C(c2c(F)cc(N3C[C@H](COc4ccon4)OC3=O)cc2F)CC1 | 0.25 (≈ 0.537 µM) | 0.5 (≈ 1.07 µM) | 0.25 (≈ 0.537 µM) | 0.25 (≈ 0.537 µM) | 0.5 (≈ 1.07 µM) | – | 0.55 | –
O=C(CO)N1CC=C(c2ccc(N3C[C@H](COc4cnsn4)OC3=O)cc2F)CC1 | 0.13 (≈ 0.299 µM) | 0.25 (≈ 0.575 µM) | 0.25 (≈ 0.575 µM) | 0.25 (≈ 0.575 µM) | 0.25 (≈ 0.575 µM) | 0.78 | 1.21 | –
O=C1O[C@@H](Cn2ccccc2=O)CN1c1ccc(C2=CCOCC2)c(F)c1 | – | 64 (≈ 173 µM) | 32 (≈ 86.4 µM) | 32 (≈ 86.4 µM) | 32 (≈ 86.4 µM) | – | – | 32 (≈ 86.4 µM)
O=C(C(CO)Cn1ccnc1)N1CC=C(c2c(F)cc(N3C[C@H](COc4ccon4)OC3=O)cc2F)CC1 (stereo not given in full) | 1 (≈ 1.89 µM) | 2 (≈ 3.78 µM) | 1 (≈ 1.89 µM) | 2 (≈ 3.78 µM) | 2 (≈ 3.78 µM) | – | – | –
Cc1cc(OC[C@H]2CN(c3cc(F)c(C4=CCN(C(=O)[C@@H](O)CO)CC4)c(F)c3)C(=O)O2)on1 | 1 (≈ 2.09 µM) | 2 (≈ 4.17 µM) | 2 (≈ 4.17 µM) | 2 (≈ 4.17 µM) | 1 (≈ 2.09 µM) | – | – | –
O=C(CO)N1CC=C(c2c(F)cc(N3C[C@H](COc4cnsn4)OC3=O)cc2F)CC1 | 0.13 (≈ 0.287 µM) | 0.5 (≈ 1.11 µM) | 0.25 (≈ 0.553 µM) | 0.25 (≈ 0.553 µM) | 0.25 (≈ 0.553 µM) | 1.05 | 1.72 | –
